Screening data deposited in PubChem BioAssay by several laboratories.
OX1R antag-1 – antagonists of human orexin 1 receptor (OX1R); Orexin/Hypocretin receptor type 1 (Homo sapiens), O43613; OX1R-expressing cells, FRET antagonist read-out; inhibition, % at 6.6 µM; 1.8% of 330,000 active; AID 485270, 2010; in the data active means inhibition mostly above about 38%, no sharp cut-off; inactive means mostly below about 40%;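 further: 0% = agonist challenge alone and 100% = reference antagonist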
Target sequence (O43613 whole entry, looked up): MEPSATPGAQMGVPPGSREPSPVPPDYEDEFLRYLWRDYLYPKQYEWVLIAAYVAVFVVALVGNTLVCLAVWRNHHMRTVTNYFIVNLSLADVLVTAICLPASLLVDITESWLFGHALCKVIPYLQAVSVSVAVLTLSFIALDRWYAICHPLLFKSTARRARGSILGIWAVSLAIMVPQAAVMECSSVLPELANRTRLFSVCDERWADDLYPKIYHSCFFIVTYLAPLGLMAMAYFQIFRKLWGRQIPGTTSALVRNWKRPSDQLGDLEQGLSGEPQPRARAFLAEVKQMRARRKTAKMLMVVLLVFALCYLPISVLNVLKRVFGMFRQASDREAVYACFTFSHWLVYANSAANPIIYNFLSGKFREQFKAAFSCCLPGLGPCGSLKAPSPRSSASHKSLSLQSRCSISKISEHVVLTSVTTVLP
TAAR1 agonist – human TAAR1 agonists, primary screen, Fluo-8 calcium fluorescence, CHO RD-HGA16 cells. Trace amine-associated receptor 1 (Homo sapiens), Q96RJ0. activation, % at 3 µM. AID 624467, 2012. vehicle wells 0%, saturating PEA agonist 100%. 0.99% of 360,000 active;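 active means activation above the mean activation of all test compounds in the run plus 3 SD, cut at about 38% in these data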
Target sequence (Q96RJ0 whole entry, looked up): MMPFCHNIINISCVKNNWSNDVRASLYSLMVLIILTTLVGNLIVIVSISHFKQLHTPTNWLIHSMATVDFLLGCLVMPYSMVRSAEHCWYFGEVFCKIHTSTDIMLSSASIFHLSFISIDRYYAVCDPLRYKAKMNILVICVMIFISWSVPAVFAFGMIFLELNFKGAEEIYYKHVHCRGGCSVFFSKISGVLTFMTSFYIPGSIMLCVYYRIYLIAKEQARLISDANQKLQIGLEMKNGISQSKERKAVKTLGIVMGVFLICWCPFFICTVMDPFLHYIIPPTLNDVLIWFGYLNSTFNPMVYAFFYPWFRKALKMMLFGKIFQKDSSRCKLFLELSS
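Test system: RD-HGA16 (CHO) cells co-expressing Gα16 and hTAAR1 | Doses: Single dose, 3 µM | Schedule: 17-24 h seeding, 75 min 37 °C dye, 30 min RT | Evaluation: % activation from peak over basal fluorescence ratio, DMSO-to-PEA scaled | Technique: Kinetic Fluo-8 calcium fluorescence | Benchmarks: Low control DMSO, high control PEA (EC100)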
TAAR1 antagonist – human TAAR1 antagonists, primary screen, Fluo-8 calcium fluorescence, CHO RD-HGA16 cells. inhibition, % at 3 µM. antagonist. Trace amine-associated receptor 1 (Homo sapiens), Q96RJ0. 1.5% of 360,000 active;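 active means inhibition above a per-plate cutoff, the mean inhibition of test compounds on that plate plus 3 SD, cut at about 49% in these data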;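 further: 0% = DMSO plus EC80 beta-PEA response and 100% = DMSO alone without agonist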
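Material: RD-HGA16 CHO cells with stable hTAAR1 and Gα16; Dosing: single nominal final test compound concentration of 3 µM; Schedule: seeding 17-24 h prior, 75-min 37 °C, 30-min RT dye loading; Detection: kinetic Fluo-8 calcium fluorescence measurement; Measure: % inhibition from peak post-agonist over basal fluorescence ratio; Benchmarks: vehicle and agonist controls.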
NTR1 agonist – agonists of human NTR1, primary screen, imaging, U2OS cells, beta-arrestin-GFP, high content. 0.17% of 330,000 active. activation, % at 20 µM. NTR1-U2OS beta-arrestin-GFP spot imaging, agonist mode;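 active means activation at or above 40% of the spot to cytoplasm intensity ratio, with at least 20 cells analyzed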;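 further: 0% = DMSO without peptide and 100% = 100 nM NTR1 peptide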
CHO parental Ca – ATP-evoked calcium signal inhibitors, parental CHO, primary screen, counter-screen for OX1R antagonist project, cell-based, fluorescence, Fluo-8 calcium dye; parental CHO-K1, ATP-induced calcium, Fluo-8 fluorescence; inhibition, % at 5.6 µM; 0.63% of 330,000 active;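 active means inhibition above that plate's mean sample inhibition plus 3 SD, cut at about 26% in these data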;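 further: 0% = ATP-challenged DMSO wells and 100% = DMSO wells without ATP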
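material = parental CHO cells | also added = ATP as calcium-mobilizing challenge | dosing = single point at 5.6 µM | detection = intracellular calcium via Fluo-8 no-wash fluorescent dye | read-out = % inhibition | benchmarks = low control ATP plus DMSO, high control DMSO only | repeats = one well per compound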
OX1R antag-2 – OX1R (HCRTR1) antagonists, primary screen, fluorescence, CHO/OX1R cells, Fluo-8 calcium, orexin A | Orexin/Hypocretin receptor type 1 (Homo sapiens), O43613 | inhibition, % at 5 µM | 0.43% of 330,000 active | Fluo-8 calcium fluorescence | AID 434989, 2010;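 active means inhibition above its plate's threshold, mean inhibition of all tested compounds on the plate plus 3 SD, cut at about 37% in these data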;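 further: 0% = orexin A challenge wells and 100% = SB-334867-A antagonist wells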
An asterisk follows results filed as active; nt = no result given. Compounds with a hit are over-represented: about 4% of the library has one in this group of screens.

SMILES | OX1R antag-1 | TAAR1 agonist | TAAR1 antagonist | NTR1 agonist | CHO parental Ca | OX1R antag-2
COc1cc(/C=N/NC(=O)c2nnn(-c3nonc3N)c2C(C)C)ccc1OCc1ccc(F)cc1 | 8 | 1 | 7 | 5 | 49* | 35
Cc1c(NC(=O)c2ccc([N+](=O)[O-])o2)cccc1-c1nc2ncccc2o1 | 63* | 2 | 13 | 11 | -15 | -3
CCC(=O)c1cn(CC(=O)Nc2ccc(C)cc2)c2ccccc12 | 24 | 2 | -9 | 0 | -11 | -20
COC(=O)CSc1nc2nc(C)c(Br)cc2[nH]1 | 14 | 4 | -2 | 0 | -9 | -20
NC(=O)c1nsc(C(=O)N(c2ccccc2)C(C(=O)NC2CCCC2)c2ccc3ncccc3c2)c1N (stereo not drawn) | 17 | 8 | 51* | 0 | -7 | -4
N#CC(Cc1cccs1)c1nc2ccccc2[nH]1 (stereo not drawn) | nt | 1 | -3 | nt | nt | nt
CC(C)(C)C(=O)/C(=C\c1ccc([N+](=O)[O-])cc1)n1cncn1 | 101* | nt | nt | 6 | 23 | 14
CN1CCN(CC(=O)Nc2cc(N3CCOCC3)ccc2[N+](=O)[O-])CC1 | 65* | 1 | 0 | 2 | 2 | -4
CN(C)S(=O)(=O)c1cccc(NC(=O)CSc2ncnc3ccccc23)c1 | 24 | 6 | 16 | 0 | 29* | 2
CN(C)/C=C/C(=O)c1ccc(Oc2ncccn2)cc1 | 2 | 12 | -2 | 0 | -9 | -27
C/C(=N\Nc1cccc2cccnc12)c1ccccn1 | 43* | -2 | -30 | 2 | -6 | -9
CC(Cc1ccco1)NC(=O)c1cccc(S(=O)(=O)N(C)C)c1 (stereo not drawn) | 11 | 8 | -20 | 2 | -14 | -4
COc1ccc(CCNS(=O)(=O)CCNC(=O)c2ccccc2)cc1 | 2 | 20 | 19 | 1 | -22 | -27
COc1ccc(-n2nc(C(=O)N(C)C)nc2-c2ccccc2)cc1 | -1 | 1 | -22 | 0 | 1 | -12
CCOC(=O)c1c(NC(=O)CN2CCN(C(=O)c3ccco3)CC2)sc2c1CCCC2 | 15 | 8 | 9 | 18 | 60* | 70*
COc1ccccc1OCc1nc(-c2ccc([N+](=O)[O-])cc2)no1 | 19 | 11 | 29 | 2 | -5 | -16
CCCCCCCCN1C(=O)[C@@H](CC(=O)NCc2ccc(C)o2)C[C@@]2(C(=O)OC)C1=C[C@H](C1CCCC1)O[C@@H]2C | nt | -1 | -33 | nt | nt | nt
O=C(Nc1cccc(S(=O)(=O)N2CCCCC2)c1)c1ccc(S(=O)(=O)C(F)F)cc1 | 19 | 11 | 53* | 1 | 4 | -15
O=S(=O)(Nc1ccc2c(c1)OCCO2)c1ccc2oc3ccccc3c2c1 | 65* | 8 | -10 | 3 | 20 | -4
CC(=O)N[C@H](Cc1c[nH]c2ccccc12)C(=O)O | 16 | 0 | -4 | 4 | -3 | 4
CCNC(=O)O/N=C1\CCCCC1c1ccc([N+](=O)[O-])cc1[N+](=O)[O-] (stereo not drawn) | 46* | 2 | -6 | -1 | -3 | -16
COc1ccc(S(=O)(=O)N2CCCC2CNC(=O)c2cccc(OC)c2)cc1 (stereo not drawn) | 43* | 5 | -29 | -2 | -14 | -2
O=C(CSc1n[nH]c(-c2ccncc2)n1)Nc1ccc(Cl)cc1 | 10 | 26 | 15 | 0 | -11 | -20
COc1ccc(NC(=O)Cc2csc(NC(=O)Nc3ccccc3OC)n2)cc1 | nt | 30 | 49* | nt | nt | nt
COCC(C)NC(C(=O)Nc1ccc(Cl)c([N+](=O)[O-])c1)c1ccccc1 (stereo not drawn) | 11 | -1 | -16 | 0 | 81* | -18
SMILES | OX1R antag-1 | TAAR1 agonist | TAAR1 antagonist | NTR1 agonist | CHO parental Ca | OX1R antag-2
CN(C(=O)COC(=O)CSc1ccc([N+](=O)[O-])cc1)c1ccccc1 | 8 | 1 | 51* | 0 | -12 | -13
CCOc1c(C(N)=O)cc([N+](=O)[O-])cc1[N+](=O)[O-] | 34 | 1 | -9 | 0 | -5 | 0
COc1ccc(C(=O)c2ccc([N+](=O)[O-])cc2)cc1S(=O)(=O)N1CCC(C(=O)O)CC1 | 53* | 1 | -12 | 0 | -4 | -14
O=C(NCCC(=O)N1CCC2(CC1)NCCc1[nH]cnc12)c1cccc(Cl)c1 | 0 | 2 | -29 | -1 | -1 | 4
Cc1nn(C(=O)c2cc([N+](=O)[O-])ccc2Cl)c(C)c1Br | 22 | 3 | -9 | 0 | -11 | -13
Cc1ccc(CN2CCN(CC(=O)N=Nc3c(O)[nH]c4ccccc34)CC2)cc1 | 66* | 0 | 9 | 1 | -27 | -1
CC(C)c1c(C(=O)N/N=C/C=C/c2ccccc2)nnn1-c1nonc1N | -1 | 42* | 34 | 3 | -8 | -15
O=C(NCc1ccccc1)c1cc(C2CCCCN2S(=O)(=O)c2cccc3cccnc23)on1 (stereo not drawn) | nt | 1 | -18 | nt | nt | nt
Nc1ccn([C@@H]2O[C@H](C(=O)N[C@H](Cc3ccccc3)C(=O)N3CCN(C(=O)N4CCOCC4)CC3)[C@@H](O)[C@H]2O)c(=O)n1 | nt | 0 | -2 | nt | nt | nt
CCOC(=O)c1c(C)[nH]c(C(=O)COC(=O)c2cccnc2Cl)c1C | 9 | 10 | 10 | 0 | -11 | -11
COc1ccc(N2C(=O)c3[nH]nc(-c4ccccc4)c3C2c2cccc(C(F)(F)F)c2)cc1 (stereo not drawn) | nt | 13 | -46 | nt | nt | nt
Cc1cccc(NC(=O)CC2CCC2)c1 | 9 | 6 | 9 | -1 | -11 | -16
C#CCOCCOCCOCCNc1nc(N2CCN(C(=O)CCCCCCCCCCNC(=O)[C@H]([C@@H](C)CC)n3cc(CCCCCN)nn3)CC2)nc(N2CCN(C(=O)CCCCCCCCCCNC(=O)[C@@H]([C@H](C)CC)n3cc(CCCCCN)nn3)CC2)n1 | -4 | nt | nt | 5 | 79* | 32
O=[N+]([O-])c1ccccc1N/N=C/c1c[nH]c2ccccc12 | 50 | -2 | 1 | 8 | -7 | 3
O=C(NCC1CCCN1S(=O)(=O)c1cccs1)c1ccc(Cl)cc1 (stereo not drawn) | 16 | 2 | -3 | -1 | -10 | -22
C[C@H]1CN([C@@H](C)CO)C(=O)CCCn2nncc2CO[C@@H]1CN(C)Cc1ccc2cccnc2c1 | nt | 1 | -10 | nt | nt | nt
O=C(Nc1ccccc1C(F)(F)F)c1cc(-c2cccc(O)c2)on1 | 9 | 7 | 16 | 3 | 51* | 3
CCN(CC)c1ccc(/C=C/c2ccc3ccc(OC)cc3[n+]2CC)cc1 | 33 | 7 | 6 | 6 | 59* | 28
CCOC(=O)c1c(Nc2ccc(OC)cc2)n[nH]c1C | nt | -2 | -1 | nt | nt | nt
N#Cc1cc(N2CCCCC2)c([N+](=O)[O-])cc1C#N | 34 | -1 | 0 | 0 | -13 | -8
CC1C=CCC2C(=O)N(c3cccc(C(=O)Nc4ccc(Br)cc4)c3)C(=O)C12 (stereo not drawn) | 22 | 4 | 50* | 2 | -14 | -6
